Measurements from ChEMBL document CHEMBL2176867, “Design, synthesis, and biological evaluation of novel deguelin-based heat shock protein 90 (HSP90) inhibitors targeting proliferation and angiogenesis” (J Med Chem, 2012).
Calls of active or inactive are those of the source. No cut-off for these calls is given here.

What was measured:
[1] = Cytotoxicity against human H1299 cells after 3 days by MTS assay; format: functional, cell-based; settings: NCI-H1299, 72 h
Summary of the method: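 H1299 NSCLC cells seeded at 5 × 10³ cells/well, treated next day with graded concentrations (0.1% DMSO as dilution control); proliferation read by MTS after 3 days; at least three replicate wells; IC50 taken as mean of triplicate experiments.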

Danio rerio [2] = organism: Danio rerio; assay: Antiangiogenic activity in transgenic zebrafish at 50 nM up to 72 hrs; format: functional, organism-based
Summary of the method: (§1)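 Tg(fli:EGFP)^y1 embryos, treated with 1-phenyl-2-thiourea at 12 hpf to block pigmentation, placed in Danieau's solution ± test agents (50, 250, 1250 nM) at 24 hpf; solution washed out at 48 hpf; subintestinal vessels imaged in 72 hpf larvae against DMSO control.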

Danio rerio [3] = organism: Danio rerio; assay: Toxicity in transgenic zebrafish embryos assessed as developmental deffect at 50 nM to 10 uM after 24 hrs; format: organism-based; settings: in vivo, 0.05 µM
Summary of the method: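 Tg(fli:EGFP)y1 zebrafish embryos were exposed dose-dependently from 50% epiboly (5.3 hpf) across 50 nM to 10 μM, then scored for developmental defects. Pigmentation was blocked with 1-phenyl-2-thiourea at 12 hpf, and compounds were given in Danieau's solution, with DMSO as the negative control.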

Danio rerio [4] = organism: Danio rerio; assay: Toxicity in transgenic zebrafish embryos assessed as effect on viability after 24 hrs; format: organism-based; settings: in vivo
Summary of the method: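 Tg(fli:EGFP)y1 zebrafish embryos, with pigment suppressed by 1-phenyl-2-thiourea from 12 hpf, were placed at 24 hpf in Danieau's solution with or without compound (50 nM to 1.25 μM). The solution was washed out at 48 hpf, and embryos were examined for viability and gross morphological abnormalities, with DMSO as the control.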

[5] = target: Heat shock protein HSP 90-beta (Homo sapiens) (UniProt P08238); assay: Inhibition of HSP90 in human H1299 cells assessed as reduction of HIF1alpha level treated for 72 hrs followed by incubated for 12 hrs under hypoxia condition by Western blot analysis; format: cell-based
Chain of Heat shock protein HSP 90-beta (Homo sapiens) (P08238 whole entry): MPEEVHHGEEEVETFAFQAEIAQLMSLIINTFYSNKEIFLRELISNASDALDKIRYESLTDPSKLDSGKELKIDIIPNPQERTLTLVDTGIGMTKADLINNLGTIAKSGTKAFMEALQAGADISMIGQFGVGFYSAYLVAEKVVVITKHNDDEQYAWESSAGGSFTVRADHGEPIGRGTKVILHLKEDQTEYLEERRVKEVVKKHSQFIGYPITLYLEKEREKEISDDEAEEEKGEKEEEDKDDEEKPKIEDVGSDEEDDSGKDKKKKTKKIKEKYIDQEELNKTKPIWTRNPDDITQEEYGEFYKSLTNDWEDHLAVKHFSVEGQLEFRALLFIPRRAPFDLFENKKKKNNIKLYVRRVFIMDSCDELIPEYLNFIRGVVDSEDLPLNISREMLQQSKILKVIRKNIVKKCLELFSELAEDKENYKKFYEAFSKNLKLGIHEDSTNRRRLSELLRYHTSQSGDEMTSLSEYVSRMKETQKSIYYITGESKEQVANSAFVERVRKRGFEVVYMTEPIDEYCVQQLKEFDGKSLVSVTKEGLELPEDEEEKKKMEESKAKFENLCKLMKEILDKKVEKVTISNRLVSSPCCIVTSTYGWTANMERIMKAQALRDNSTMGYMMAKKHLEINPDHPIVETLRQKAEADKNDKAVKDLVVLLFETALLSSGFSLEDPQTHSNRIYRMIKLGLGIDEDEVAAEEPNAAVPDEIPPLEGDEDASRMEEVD
Summary of the method: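 H1299 cells left untreated or exposed to test agents at each concentration for 72 h, then held under hypoxia (1% O₂) for 12 h; lysates immunoblotted with monoclonal anti-HIF-1α antibody.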

Danio rerio [6] = organism: Danio rerio; assay: Antiangiogenic activity in transgenic zebrafish embryos
Danio rerio [7] = organism: Danio rerio; assay: Toxicity in transgenic zebrafish embryos assessed as effect on viability at 50 nM to 1.25 uM after 74 hrs; format: organism-based; settings: in vivo, 0.05 µM
Summary of the method: (§2)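 Zebrafish embryos exposed from 24 hpf to 50 nM–1.25 μM in Danieau's solution (pigmentation blocked with 1-phenyl-2-thiourea at 12 hpf); solution washed out at 48 hpf, then scored for viability and gross morphological abnormalities.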

Danio rerio [8] = organism: Danio rerio; assay: Toxicity in transgenic zebrafish embryos assessed as developmental deffect at 10 uM after 24 hrs; format: organism-based; settings: in vivo
Danio rerio [9] = organism: Danio rerio; assay: Toxicity in transgenic zebrafish embryos assessed as developmental deffect at 50 nM to 1.25 uM after 24 hrs; format: organism-based; settings: in vivo, 0.05 µM; summary of the method: as §2
Danio rerio [10] = organism: Danio rerio; assay: Toxicity in transgenic zebrafish embryos assessed as effect on growth at 50 nM to 1.25 uM after 74 hrs; format: organism-based; settings: in vivo, 0.05 µM; summary of the method: as §2
Danio rerio [11] = organism: Danio rerio; assay: Antiangiogenic activity in transgenic zebrafish at 0.05 to 1.25 uM up to 72 hrs; format: functional, organism-based; summary of the method: as §1
[12] = target: Heat shock protein HSP 90-beta (Homo sapiens) (UniProt P08238); assay: Inhibition of HSP90 binding to HIF1alpha in human H1299 cells at 12.5 uM after 30 mins by immunoprecipitation and immunoblotting analysis in presence of ATP; format: cell-based; settings: 1.25 uM, in the assay text read “1.25 uM” for “12.5 uM”
Summary of the method: (§3)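 Cell-free format: lysates of H1299 cells pretreated with 100 μM CoCl₂ for 5 h, incubated with compound at 1.25 μM, with or without 20 mM ATP, 30 min at 37 °C. HIF-1α immunoprecipitated (antibody overnight, 4 °C; protein G-agarose 2 h, 4 °C), resolved on 6% SDS-PAGE, blotted for HSP90.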

Danio rerio [13] = organism: Danio rerio; assay: Antiangiogenic activity in transgenic zebrafish assessed as depletion of subintestinal veins at 50 nM to 1250 nM after 72 hrs; format: functional, organism-based; summary of the method: as §1
[14] = target: Heat shock protein HSP 90-beta (Homo sapiens) (UniProt P08238); assay: Inhibition of HSP90 binding to HIF1alpha in human H1299 cells at 12.5 uM after 30 mins by immunoprecipitation and immunoblotting analysis; format: cell-based; settings: 1.25 uM, in the assay text read “1.25 uM” for “12.5 uM”; summary of the method: as §3
Danio rerio [15] = organism: Danio rerio; assay: Antiangiogenic activity in transgenic zebrafish assessed as depletion of subintestinal veins after 72 hrs; format: functional, organism-based; summary of the method: as §1

SMILES	IC50 [1] [µM]	also measured
COc1cc2c(cc1OC)[C@@H]1C(=O)c3ccc(OCc4ccccc4)c(CC=C(C)C)c3O[C@@H]1CO2	> 500	
COc1cc2c(cc1OC)[C@@H]1C(=O)c3ccc4c(c3O[C@@H]1CO2)C=CC(C)(C)O4 [DEGUELIN]	0.11	Activity (Danio rerio [2]): inactive; Activity (Danio rerio [3]): Toxic; Activity (Danio rerio [4]): Dose-dependent effect
COc1cc2c(cc1OC)[C@@H]1C(=O)c3ccc(O)c(CC=C(C)C)c3O[C@@H]1CO2 [ROTENONIC ACID]	9.8	
COc1cc2c(cc1OC)[C@@H]1Cc3ccc4c(c3O[C@@H]1CO2)C=CC(C)(C)O4	4.2	
COc1ccc([C@@H](C)C(=O)c2ccc3c(c2OC)C=CC(C)(C)O3)cc1OC	1.3	inhibition [5]: Active; Activity (Danio rerio [6]): Dose-dependent effect; Activity (Danio rerio [7]): Non-toxic; Activity (Danio rerio [8]): Toxic; Activity (Danio rerio [9]): Non-toxic; Activity (Danio rerio [10]): Non-toxic
COc1cc2c(cc1OC)[C@@H]1/C(=N/OCc3ccccc3)c3ccc4c(c3O[C@@H]1CO2)C=CC(C)(C)O4	> 500	
COc1ccc(C2COc3c(ccc4c3C=CC(C)(C)O4)C2=O)cc1OC (racemic)	4.5	
COc1cc2c(cc1OC)[C@@H]1[C@H](OCc3ccccc3)c3ccc4c(c3O[C@@H]1CO2)C=CC(C)(C)O4	> 500	
C=CCOc1ccc2c(c1CC=C(C)C)O[C@@H]1COc3cc(OC)c(OC)cc3[C@@H]1C2=O	> 500	
COc1cc2c(cc1OC)[C@@H]1[C@H](O)c3ccc4c(c3O[C@@H]1CO2)C=CC(C)(C)O4	0.01	inhibition [5]: Active; Activity (Danio rerio [11]): inactive
COc1cc2c(cc1OC)[C@@H]1[C@H](OC(N)=O)c3ccc4c(c3O[C@@H]1CO2)C=CC(C)(C)O4	0.11	inhibition [5]: Active; Activity (Danio rerio [11]): inactive
COc1ccc(C(C)C(=O)c2ccc3c(c2OC)C=CC(C)(C)O3)cc1OC (racemic)	0.73	
CC1(C)C=Cc2c(ccc3c2O[C@@H]2COc4cc(O)c(O)cc4[C@@H]2C3=O)O1	10.1	
CCO[C@@H]1c2ccc3c(c2O[C@@H]2COc4cc(OC)c(OC)cc4[C@H]12)C=CC(C)(C)O3	9.8	
COc1ccc(C(C)(C)C(=O)c2ccc3c(c2OC)C=CC(C)(C)O3)cc1OC	3.2	
COc1cc2c(cc1OC)[C@@H]1C(=O)c3ccc(OC(C)=O)c(CC=C(C)C)c3O[C@@H]1CO2	> 500	
COc1cc2c(cc1OC)[C@@H]1C(=O)c3ccc4c(c3O[C@@H]1CO2)CCC(C)(C)O4	0.14	

SMILES	IC50 [1] [µM]	also measured
COc1cc2c(cc1OC)C1=Cc3ccc4c(c3O[C@@H]1CO2)C=CC(C)(C)O4	> 500	
COc1cc2c(cc1OC)[C@@H]1[C@H](OC)c3ccc4c(c3O[C@@H]1CO2)C=CC(C)(C)O4	4.1	
COc1cc2c(cc1OC)C(C(=O)c1ccc3c(c1)C=CC(C)(C)O3)CCO2 (racemic)	3.8	
COc1cc2c(cc1OC)[C@@H]1/C(=N/O)c3ccc4c(c3O[C@@H]1CO2)C=CC(C)(C)O4	0.3	
COc1cc2c(cc1OC)[C@@H]1[C@H](OC(C)=O)c3ccc4c(c3O[C@@H]1CO2)C=CC(C)(C)O4	0.68	
COc1ccc([C@H](C)C(=O)c2ccc3c(c2OC)C=CC(C)(C)O3)cc1OC	0.49	inhibition [12]: inactive; Activity (Danio rerio [13]): Active; inhibition [5]: Active; Activity (Danio rerio [6]): Dose-dependent effect; Activity (Danio rerio [7]): Non-toxic; Activity (Danio rerio [8]): Toxic; Activity (Danio rerio [9]): Non-toxic; inhibition [14]: Active; Activity (Danio rerio [10]): Non-toxic
COc1cc2c(cc1OC)[C@@H]1C(=O)c3ccc(OC)c(CC=C(C)C)c3O[C@@H]1CO2 [ROTENONIC ACID, METHYL ETHER]	5.2	
CCCO[C@@H]1c2ccc3c(c2O[C@@H]2COc4cc(OC)c(OC)cc4[C@H]12)C=CC(C)(C)O3	10.5	
COc1ccc(CC(=O)c2ccc3c(c2OC)C=CC(C)(C)O3)cc1OC	0.14	inhibition [12]: inactive; inhibition [5]: Active; Activity (Danio rerio [6]): Dose-dependent effect; Activity (Danio rerio [7]): Non-toxic; Activity (Danio rerio [8]): Toxic; Activity (Danio rerio [15]): Dose-dependent effect; Activity (Danio rerio [9]): Non-toxic; inhibition [14]: Active; Activity (Danio rerio [10]): Non-toxic
COc1ccc(C2(C(=O)c3ccc4c(c3OC)C=CC(C)(C)O4)CC2)cc1OC	102	
COc1cc2c(cc1OC)[C@@H]1C(=O)c3ccc4c(c3O[C@@H]1CO2)C(O)C(O)C(C)(C)O4 (some centres undefined)	> 500	
CO/N=C1\c2ccc3c(c2O[C@@H]2COc4cc(OC)c(OC)cc4[C@H]12)C=CC(C)(C)O3	4.3	
COc1cc2c(cc1O)OC[C@H]1Oc3c(ccc4c3C=CC(C)(C)O4)C(=O)[C@@H]21	0.87	
COc1cc2c(cc1OC)-c1c(oc3c4c(ccc3c1=O)OC(C)(C)C=C4)CO2 [DEHYDRODEGUELIN]	> 500	
COc1ccc(CC(=O)c2ccc3c(c2)C=CC(C)(C)O3)cc1OC	1	
COc1cc2c(cc1O)[C@@H]1C(=O)c3ccc4c(c3O[C@@H]1CO2)C=CC(C)(C)O4	0.97	
